Test results taken from PMC7540414 (The Prostate, 2020).

How the values were obtained:
patient 2 tumor CR cells = assay: Drug sensitivity assay; format: cell-based, Human; details: for Sensitivity of tumor-derived CR cells compared with normal CR cells: patient 2, IC50 comparison, 72 hour, P < .01 where significant
Summary of the method: (§1)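 Tumor CR cells came from radical prostatectomy tissue (>70% tumor) by protease dissociation and the conditional reprogramming method, alongside matched benign CR cells. 3000 cells per well were seeded in conditioned medium, in triplicate. After 24 h, medium containing test compound was added. […] Values are mean ± SD of three separate experiments in triplicate.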

metastatic CRPC [1] = details: phase I trials; cited from earlier work
patient 1 tumor CR cells = assay: Drug sensitivity assay; format: cell-based, Human; details: for Sensitivity of tumor-derived CR cells compared with benign CR cells: patient 1, IC50 comparison, 72 hour, P < .05 where significant
Summary of the method: as §1

tumor CR cells = format: cell-based, Human; details: shared by patients 1 and 2; FDR 0.05; FC 1.5
Summary of the method: (§2)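 Tumor and normal CR cells from each patient were grown in conditioned medium and given test compound (28 nM for patient 1, 6.5 nM for patient 2) or DMSO, then profiled by RNA-seq. Treated-vs-DMSO DEGs were called at FDR < 0.05 and FC 1.5. Induced and inhibited gene sets were compared across both patients' cells by Venn diagram (Venny).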

metastatic CRPC [2] = details: phase II trial, CFZ in combination with other drugs; cited from earlier work
normal CR cells = format: cell-based, Human; details: shared by patients 1 and 2; FDR 0.05; FC 1.5
Summary of the method: as §2

| Structure (SMILES) | Sensitivity of tumor-derived CR cells compared with normal CR cells (patient 2 tumor CR cells) | Sensitivity of tumor-derived CR cells compared with benign CR cells (patient 1 tumor CR cells) | further results |
| --- | --- | --- | --- |
| CC(C)C[C@H](NC(=O)[C@H](Cc1ccccc1)NC(=O)c1cnccn1)B(O)O [BTZ, bortezomib] | significant responses | more sensitive | patients showing stable PSA (metastatic CRPC [1]): 25%; patients with more than 50% decline in PSA (metastatic CRPC [1]): 4% |
| CC(C)C[C@H](NC(=O)[C@H](CCc1ccccc1)NC(=O)CN1CCOCC1)C(=O)N[C@@H](Cc1ccccc1)C(=O)N[C@@H](CC(C)C)C(=O)[C@@]1(C)CO1 [CFZ, carfilzomib] | significant responses | more sensitive | IC50 (patient 2 tumor CR cells; Homo sapiens, 72 h): 6.5 nM; common genes exclusively induced in the tumor CR cells (tumor CR cells): 23; genes inhibited that were shared in the tumor CR cells (tumor CR cells): 45; patients with a decline in PSA (metastatic CRPC [2]): 3.5%; IC50 (patient 1 tumor CR cells; Homo sapiens, 72 h): 28 nM; shared genes inhibited in the normal CR cells (normal CR cells): 56 |
| N[C@@H](CCC(=O)N[C@@H](CS)C(=O)NCC(=O)O)C(=O)O [GSH, glutathione] | No significant differential responses | No significant differential responses |  |
| S=C=NCCc1ccccc1 [PTC, phenethyl isothiocyanate] | no differences in sensitivity |  |  |
| Nc1nccc(-c2c(-c3ccc(F)cc3)ncn2C2CCNCC2)n1 [SB220025] | No significant differential responses | No significant differential responses |  |
| C[S+]([O-])CCCCN=C=S (stereo not shown) [SFN, sulforaphane] | no differences in sensitivity | more sensitive |  |
